Results reported in publication PMC4206694 (Journal of Medicinal Chemistry, 2014).
pIC50: −log10 of the molar value.

How the values were obtained:
CYP2C8 = molecular target: T1, CYP2C8 (Homo sapiens, UniProt P10632); assay: Cytochrome P450 inhibition, CYP2C8; type: in vitro ADME
T1 sequence (P10632 1-490): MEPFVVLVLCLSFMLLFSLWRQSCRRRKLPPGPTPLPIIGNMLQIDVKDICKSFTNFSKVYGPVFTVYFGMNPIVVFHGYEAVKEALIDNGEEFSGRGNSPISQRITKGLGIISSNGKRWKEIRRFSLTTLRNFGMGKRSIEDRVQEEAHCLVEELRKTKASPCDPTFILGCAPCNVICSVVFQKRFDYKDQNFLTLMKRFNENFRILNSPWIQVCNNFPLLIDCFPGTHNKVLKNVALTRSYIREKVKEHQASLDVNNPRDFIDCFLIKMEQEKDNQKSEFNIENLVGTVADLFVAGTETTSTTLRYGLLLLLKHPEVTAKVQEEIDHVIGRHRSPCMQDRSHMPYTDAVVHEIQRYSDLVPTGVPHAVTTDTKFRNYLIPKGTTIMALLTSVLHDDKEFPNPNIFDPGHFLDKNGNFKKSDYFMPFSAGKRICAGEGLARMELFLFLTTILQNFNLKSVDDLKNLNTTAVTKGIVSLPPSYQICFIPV

CYP2C9 = CYP2C9 (Homo sapiens, UniProt P11712); assay: Cytochrome P450 inhibition, CYP2C9; type: in vitro ADME
μ-opioid receptor = μ-opioid receptor (Homo sapiens, UniProt P35372); assay: Psychoactive Drug Screening Program competition binding, μ-opioid receptor; conditions: read-out: IC50 μ-opioid receptor; ligand displacement, PDSP
[1] = Pharmacokinetic analysis, plasma and brain levels; type: in vivo, mouse; conditions: single time point (6 h) after IP 1, 3, 10 or 30 mg/kg, Figure S3
In short: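 Compound in 5% DMSO/10% cremophor EL/85% D5W (pH 7.2) was dosed to adult mice (0.2 mL total). Mice were killed by CO2. Plasma came from ACD-treated blood spun at 9300g. Brains were rinsed in PBS and homogenized in 3 volumes of PBS. Plasma or lysate (100 μL) was precipitated with 200 μL acetonitrile/0.15% formic acid and spun at 13120g for 5 min. Supernatant was analysed by HPLC/MS/MS.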

CYP3A4 = CYP3A4 (Homo sapiens, UniProt P08684); assay: Cytochrome P450 inhibition, CYP3A4; type: in vitro ADME
CYP2B6 = molecular target: T2, CYP2B6 (Homo sapiens, UniProt P20813); assay: Cytochrome P450 inhibition, CYP2B6; type: in vitro ADME
T2 sequence (P20813 1-491): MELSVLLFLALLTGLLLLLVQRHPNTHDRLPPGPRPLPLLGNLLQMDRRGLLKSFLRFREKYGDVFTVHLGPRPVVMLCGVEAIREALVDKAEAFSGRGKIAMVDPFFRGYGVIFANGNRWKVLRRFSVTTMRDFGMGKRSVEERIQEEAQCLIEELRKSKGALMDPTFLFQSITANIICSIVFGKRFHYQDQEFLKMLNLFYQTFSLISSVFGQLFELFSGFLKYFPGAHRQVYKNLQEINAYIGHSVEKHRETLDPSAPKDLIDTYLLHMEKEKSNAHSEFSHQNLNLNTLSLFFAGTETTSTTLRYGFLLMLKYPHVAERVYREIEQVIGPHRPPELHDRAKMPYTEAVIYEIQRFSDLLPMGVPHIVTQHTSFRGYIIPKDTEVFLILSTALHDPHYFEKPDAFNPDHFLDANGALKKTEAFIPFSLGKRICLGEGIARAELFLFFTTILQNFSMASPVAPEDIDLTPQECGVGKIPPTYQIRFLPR

[2] = tested on: dopaminergic neurons within the SNc; assay: MPTP model of Parkinson's disease; type: in vivo, mouse; conditions: BID, 21 days after MPTP; for rescue of TH+ neurons: 10 mg kg^–1 day^–1, IP
In short: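 Adult male C57Bl/6 mice, individually housed 1 week, received free-base MPTP 30 mg/kg/day IP for 5 days. Compound or vehicle was started on day 6, 24 h after the last MPTP dose, and given twice daily for 21 days. After perfusion and fixation in 4% paraformaldehyde, every fourth section through striatum and SNc was stained for tyrosine hydroxylase. TH+ cells were counted blinded; mean ± SEM.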

CYP3D6 = CYP3D6 (Homo sapiens, UniProt P10635); assay: Cytochrome P450 inhibition, CYP3D6; type: in vitro ADME
[3] = tested on: newborn hippocampal neurons; assay: In vivo hippocampal neuroprotection assay; design: species or system mouse; conditions: for number of surviving newborn hippocampal neurons (BrdU+ cells): ICV 10 μM, Figure 1
In short: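 Adult (12-week) wild-type […] mice, environmentally deprived, four per group. Compound was infused ICV into the left lateral ventricle by implanted osmotic minipump (0.5 μL/h, 7 days) or given IP twice daily. BrdU 50 mg/kg/day IP for 6 days; perfused 24 h after last BrdU. Anti-BrdU staining after formamide/SSC and HCl unmasking. BrdU+ SGZ/dentate cells counted contralaterally, every fifth section, normalized to dentate gyrus volume.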

[4] = tested on: motor neurons in the spinal cord; conditions: cited from earlier work
[5] = tested on: dopaminergic neurons within the SNc; conditions: cited from earlier work
[6] = cited from earlier work
[7] = cited from earlier work; remark: listed apart in the source
[8] = tested on: newborn hippocampal neurons; conditions: cited from earlier work
[9] = cited from earlier work; remark: listed apart in the source
[10] = tested on: cerebral cortical neurons; conditions: cited from earlier work
[11] = Long-term treatment tolerability; type: in vivo

CYP3D6, sequence (P10635 whole entry): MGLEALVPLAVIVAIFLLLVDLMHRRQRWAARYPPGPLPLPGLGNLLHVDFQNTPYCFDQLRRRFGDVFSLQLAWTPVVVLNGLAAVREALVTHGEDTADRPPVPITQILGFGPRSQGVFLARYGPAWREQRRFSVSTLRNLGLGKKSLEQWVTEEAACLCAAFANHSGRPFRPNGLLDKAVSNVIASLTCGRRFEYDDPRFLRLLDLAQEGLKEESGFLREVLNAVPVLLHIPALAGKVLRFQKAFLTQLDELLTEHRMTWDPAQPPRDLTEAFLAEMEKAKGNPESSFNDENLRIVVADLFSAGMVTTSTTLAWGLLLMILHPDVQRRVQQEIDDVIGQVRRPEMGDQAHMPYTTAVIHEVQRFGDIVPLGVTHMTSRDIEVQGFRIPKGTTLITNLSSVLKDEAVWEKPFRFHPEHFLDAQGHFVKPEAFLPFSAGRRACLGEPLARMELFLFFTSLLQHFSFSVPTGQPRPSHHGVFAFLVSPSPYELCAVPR
μ-opioid receptor, sequence (P35372 whole entry, species assumed): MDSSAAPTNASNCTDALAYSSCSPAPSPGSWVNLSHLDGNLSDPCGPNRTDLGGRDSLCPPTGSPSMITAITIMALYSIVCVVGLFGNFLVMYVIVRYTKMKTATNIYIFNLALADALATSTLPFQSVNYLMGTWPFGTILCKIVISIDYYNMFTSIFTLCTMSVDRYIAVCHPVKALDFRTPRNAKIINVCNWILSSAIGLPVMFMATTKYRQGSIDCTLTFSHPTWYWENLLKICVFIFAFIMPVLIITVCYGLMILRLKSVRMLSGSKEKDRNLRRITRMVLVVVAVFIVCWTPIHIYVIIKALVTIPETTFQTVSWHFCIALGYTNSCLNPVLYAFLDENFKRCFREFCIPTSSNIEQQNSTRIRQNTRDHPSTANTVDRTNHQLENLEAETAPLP
CYP2C9, sequence (P11712 whole entry): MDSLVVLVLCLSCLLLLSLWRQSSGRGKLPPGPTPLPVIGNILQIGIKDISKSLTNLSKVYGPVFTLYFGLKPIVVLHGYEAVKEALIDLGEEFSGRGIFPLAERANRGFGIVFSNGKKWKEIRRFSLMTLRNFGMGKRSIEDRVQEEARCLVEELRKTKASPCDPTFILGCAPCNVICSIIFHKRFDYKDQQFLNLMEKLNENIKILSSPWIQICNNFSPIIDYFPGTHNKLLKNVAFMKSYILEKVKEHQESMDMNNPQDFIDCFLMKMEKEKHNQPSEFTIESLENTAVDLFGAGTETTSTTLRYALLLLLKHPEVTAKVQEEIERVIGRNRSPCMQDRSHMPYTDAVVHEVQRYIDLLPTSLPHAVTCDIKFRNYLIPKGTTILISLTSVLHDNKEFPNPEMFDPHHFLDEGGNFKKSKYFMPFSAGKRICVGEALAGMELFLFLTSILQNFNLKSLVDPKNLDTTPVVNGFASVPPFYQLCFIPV
CYP3A4, sequence (P08684 whole entry): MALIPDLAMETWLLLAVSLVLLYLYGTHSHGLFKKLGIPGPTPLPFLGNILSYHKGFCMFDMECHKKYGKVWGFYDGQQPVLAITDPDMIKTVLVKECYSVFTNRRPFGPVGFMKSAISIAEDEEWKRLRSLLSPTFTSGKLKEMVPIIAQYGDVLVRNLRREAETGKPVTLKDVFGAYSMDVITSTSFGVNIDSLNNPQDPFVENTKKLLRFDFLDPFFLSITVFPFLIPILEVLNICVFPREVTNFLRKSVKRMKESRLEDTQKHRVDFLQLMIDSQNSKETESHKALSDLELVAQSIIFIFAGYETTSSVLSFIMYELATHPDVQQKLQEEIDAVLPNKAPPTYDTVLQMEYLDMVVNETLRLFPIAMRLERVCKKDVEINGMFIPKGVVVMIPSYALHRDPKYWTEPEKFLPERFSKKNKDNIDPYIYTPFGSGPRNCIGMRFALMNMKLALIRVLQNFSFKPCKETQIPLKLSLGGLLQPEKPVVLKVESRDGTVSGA

COc1cccc(NC[C@H](F)Cn2c3ccc(Br)cc3c3cc(Br)ccc32)n1 [(−)-15, (S)-N-(3-(3,6-Dibromo-9H-carbazol-9-yl)-2-fluoropropyl)-6-methoxypyridin-2-amine]
CYP2C8 sensitivity (CYP2C8): insensitive
CYP2C9 sensitivity (CYP2C9): insensitive
pIC50 (μ-opioid receptor): 5.09
plasma and brain concentrations compared with racemic 15 [1]: indistinguishable
CYP3A4 sensitivity (CYP3A4): insensitive
CYP2B6 sensitivity (CYP2B6): insensitive
neuroprotective activity in MPTP model (enantiomers) ([2]; IP, Figure 3): strongly protective
CYP3D6 sensitivity (CYP3D6): insensitive
enantiomer-specific neuroprotective activity in mouse model of neurogenesis ([3]; pure enantiomers dosed ICV 7 days, Figure 2): highly active

OC(CNc1ccccc1)Cn1c2ccc(Br)cc2c2cc(Br)ccc21 (stereo not drawn) [compound 1]
motor neuron cell death in spinal cord of G93A SOD1 transgenic mice [4]: minimize motor neuron cell death in the spinal cord
protection of neurons in the substantia nigra, MPTP mouse model [5]: protect neurons in the substantia nigra
neuroprotective effect in retinal degeneration [6]: neuroprotective effects
neuroprotective effect in age-related cognitive decline [7]: neuroprotective effects
number of surviving newborn hippocampal cells ([8]; unbiased in vivo screen, 1 week): approximately doubled
antidepressant effect [9]: antidepressant activity

COc1cccc(NCC(F)Cn2c3ccc(Br)cc3c3cc(Br)ccc32)c1 (stereo not drawn) [compound 2]
motor neuron cell death in spinal cord of G93A SOD1 transgenic mice [4]: minimize motor neuron cell death in the spinal cord
protection of neurons in the substantia nigra, MPTP mouse model [5]: protect neurons in the substantia nigra
protection of cerebral cortical neurons, moderate fluid percussion TBI [10]: protect rat cerebral cortical neurons
rescue of TH+ neurons [2]: around 75%
dose showing significant neuroprotective effect in MPTP model ([2]; IP): 5 mg kg^–1 day^–1
impact on weight, behavior, or appearance ([11]; up to 40 mg kg^–1 day^–1 for 21 days): no negative impact on the weight, behavior, or appearance
activity in the in vivo hippocampal neuroprotection assay ([8]; previous studies): substantially improved the activity
antidepressant effect [9]: exert antidepressant effects

[N-]=[N+]=NCC(F)Cn1c2ccc(Br)cc2c2cc(Br)ccc21 (stereo not drawn) [compound 11, 9-(3-Azido-2-fluoropropyl)-3,6-dibromo-9H-carbazole]
number of surviving newborn hippocampal neurons (BrdU+ cells) ([3]; 7 days): inactive

Cl.NCC(F)Cn1c2ccc(Br)cc2c2cc(Br)ccc21 (stereo not drawn) [compound 12, 3-(3,6-Dibromo-9H-carbazol-9-yl)-2-fluoropropan-1-amine]
number of surviving newborn hippocampal neurons (BrdU+ cells) ([3]; 7 days): increase in the number of BrdU+ cells compared with vehicle

COc1cccc(NCC(F)Cn2c3ccc(Br)cc3c3cc(Br)ccc32)n1 (stereo not drawn) [compound 15, N-(3-(3,6-Dibromo-9H-carbazol-9-yl)-2-fluoropropyl)-6-methoxypyridin-2-amine]
rescue of TH+ neurons [2]: over 85%
dose showing significant neuroprotective effect in MPTP model ([2]; IP): 1 mg kg^–1 day^–1
impact on weight, behavior, or appearance ([11]; up to 10 mg kg^–1 day^–1 for 21 days): no negative impact on the weight, behavior, or appearance
number of surviving newborn hippocampal neurons (BrdU+ cells) ([3]; 7 days): approximately doubled
dose at which active in hippocampal neuroprotection ([3]; IP, 7 days): 1 mg kg^–1 day^–1
dose at which ceiling of efficacy is reached in hippocampal neuroprotection ([3]; IP, 7 days): 10 mg kg^–1 day^–1

NCC(O)Cn1c2ccc(Br)cc2c2cc(Br)ccc21 (stereo not drawn) [compound 16, 1-Amino-3-(3,6-dibromo-9H-carbazol-9-yl)propan-2-ol]
number of surviving newborn hippocampal neurons (BrdU+ cells) ([3]; 7 days): increase in the number of BrdU+ cells compared with vehicle

COc1cccc(NCC(O)Cn2c3ccc(Br)cc3c3cc(Br)ccc32)n1 (stereo not drawn) [compound 17, 1-(3,6-Dibromo-9H-carbazol-9-yl)-3-((6-methoxypyridin-2-yl)amino)propan-2-ol]
number of surviving newborn hippocampal neurons (BrdU+ cells) ([3]; 7 days): increase in the number of BrdU+ cells compared with vehicle
